Data on 60 molecules can be found in PubChem BioAssay AID485348 (The Scripps Research Institute Molecular Screening Center, 2010).

This assay concerns the target Nuclear receptor subfamily 5 group A member 2 (Homo sapiens) (UniProt O00482). Nature of the assay: LRH-1 reporter luminescence decrease – cell-based, 3X%INH, LRH-1 inverse agonist project (AID 485348). To be noted: HEK293T LRH-1 Cyp19-luciferase reporter, 20 h, at 5 µM, active compounds read high. The essentials:
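Assay system – HEK293T with full-length LRH-1 plus Cyp19 luciferase reporter · Times – 20 h compound exposure after 4 h rest · Measured by – luminescence · Benchmarks – DMSO vehicle wells · Repeats – triplicate wells per compound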

Calls of active or inactive are those of the source.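 The calls were made as follows: active = inhibition above 25%, the campaign hit cutoff; inactive = the rest.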

Sequence of Nuclear receptor subfamily 5 group A member 2 (Homo sapiens) (O00482 whole entry, looked up): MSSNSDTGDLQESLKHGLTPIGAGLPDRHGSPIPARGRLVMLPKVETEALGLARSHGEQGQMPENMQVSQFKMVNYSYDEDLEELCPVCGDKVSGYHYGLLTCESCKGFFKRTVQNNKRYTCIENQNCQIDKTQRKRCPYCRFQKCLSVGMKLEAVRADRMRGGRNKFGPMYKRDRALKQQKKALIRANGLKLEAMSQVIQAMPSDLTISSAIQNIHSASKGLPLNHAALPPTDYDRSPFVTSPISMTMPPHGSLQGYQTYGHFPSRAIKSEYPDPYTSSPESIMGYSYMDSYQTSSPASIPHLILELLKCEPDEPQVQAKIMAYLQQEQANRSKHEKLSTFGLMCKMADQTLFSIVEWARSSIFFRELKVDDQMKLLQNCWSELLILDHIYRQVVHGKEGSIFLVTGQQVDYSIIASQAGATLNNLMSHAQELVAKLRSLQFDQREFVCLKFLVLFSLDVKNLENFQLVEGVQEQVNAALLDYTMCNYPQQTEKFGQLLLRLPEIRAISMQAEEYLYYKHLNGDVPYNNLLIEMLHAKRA

For `CCn1c(=O)cc(N2CCN(Cc3ccccc3)CC2)[nH]c1=O`, the inhibition was 9.7% (inactive).

Regarding `Cn1c(=O)cc(N2CCN(c3cccc(Cl)c3)CC2)[nH]c1=O`, the inhibition is 40.7%.

`O=c1cc(N2CCc3ccccc32)[nH]c(=O)n1C1CCCCC1`: the inhibition is 14.3% (inactive).

Regarding `C=CCn1c(N2CCN(c3cccc(C(F)(F)F)c3)CC2)cc(=O)n(C2CCCCC2)c1=O`, the inhibition was 29.7%.

For `O=c1cc(N2CCN(Cc3ccc4c(c3)OCO4)CC2)[nH]c(=O)n1C1CCCCC1`, the inhibition is 16.7% (inactive).

For `O=c1cc(N2CCN(c3cccc(C(F)(F)F)c3)CC2)[nH]c(=O)n1Cc1ccccc1`, the inhibition was 3% (inactive).

As for `C=CCN1CCN(c2cc(=O)n(C3CCCCC3)c(=O)[nH]2)CC1`, the inhibition is -30% (inactive).

For `O=c1cc(N2CCOCC2)[nH]c(=O)n1C1CCCCC1`, the inhibition was 5.3% (inactive).

As to `CCn1c(=O)cc(N2CCN(C(=O)c3ccco3)CC2)[nH]c1=O`, the inhibition was 3.3% (inactive).

For the molecule `Cc1cc(C)cc(N2CCN(c3cc(=O)n(C4CCCCC4)c(=O)[nH]3)CC2)c1`, the inhibition was 38.3%.

Turning to `O=c1cc(N2CCN(c3ncccc3Cl)CC2)[nH]c(=O)n1C1CCCCC1`, the inhibition is 17.7% (inactive).

As for `O=c1cc(N2CCN(c3cccc(C(F)(F)F)c3)CC2)[nH]c(=O)n1C1CCCCC1`, the inhibition was 45.7%.

For the molecule `CCn1c(=O)cc(N2CCN(c3cccc(C(F)(F)F)c3)CC2)[nH]c1=O`, the inhibition was 39.3%.

Regarding `O=c1cc(N2CCN(c3ccccc3C(F)(F)F)CC2)[nH]c(=O)n1C1CCCCC1`, the inhibition is 16% (inactive).

Consider `O=c1cc(N2CCN(c3cccc(C(F)(F)F)c3)CC2)[nH]c(=O)n1-c1ccccc1`, for which the inhibition is 17.7% (inactive).

As to `Cc1ccc(Cl)cc1N1CCN(c2cc(=O)n(C3CCCCC3)c(=O)[nH]2)CC1`, the inhibition was 16.3% (inactive).

As to `O=c1cc(N2CCN(C3CCCCC3)CC2)[nH]c(=O)n1C1CCCCC1`, the inhibition is 35.3%.

As for `O=c1cc(N2CCN(c3ccc(F)cc3F)CC2)[nH]c(=O)n1C1CCCCC1`, the inhibition is 3.3% (inactive).

For `O=c1cc(N2CCC(Cc3ccccc3)CC2)[nH]c(=O)n1C1CCCCC1`, the inhibition was 2.3% (inactive).

Turning to `CCN1CCN(c2cc(=O)n(C3CCCCC3)c(=O)[nH]2)CC1`, the inhibition was 5.3% (inactive).

Turning to `O=c1cc(N2CCCC2)[nH]c(=O)n1C1CCCCC1`, the inhibition is 8.7% (inactive).

`COC(=O)C1CCN(c2cc(=O)n(C3CCCCC3)c(=O)[nH]2)CC1`: the inhibition is 18% (inactive).

For the molecule `O=c1cc(N2CCN(c3nccc4occc34)CC2)[nH]c(=O)n1C1CCCCC1`, the inhibition was 2.7% (inactive).

For the molecule `O=C(c1ccco1)N1CCN(c2cc(=O)n(C3CCCCC3)c(=O)[nH]2)CC1`, the inhibition is 11% (inactive).

`O=C(c1ccccc1)N1CCN(c2cc(=O)n(C3CCCCC3)c(=O)[nH]2)CC1`: the inhibition was 0.3% (inactive).

Regarding `O=c1cc(N2CCN(c3cccc(C(F)(F)F)n3)CC2)[nH]c(=O)n1C1CCCCC1`, the inhibition is 3.3% (inactive).

For the molecule `O=c1cc(N2CCN(c3cccc(Cl)c3)CC2)[nH]c(=O)[nH]1`, the inhibition was 0% (inactive).

For `O=c1cc(N2CCN(c3cc(C(F)(F)F)ccn3)CC2)[nH]c(=O)n1C1CCCCC1`, the inhibition is 20.3% (inactive).

With `N#CCn1c(N2CCN(c3cccc(C(F)(F)F)c3)CC2)cc(=O)n(C2CCCCC2)c1=O`, the inhibition is 2% (inactive).

Regarding `O=c1cc(N2CCN(c3ccccc3)CC2)[nH]c(=O)n1C1CCCCC1`, the inhibition was 32%.

Regarding `O=c1cc(N2CCN(c3cccc(Cl)c3Cl)CC2)[nH]c(=O)n1C1CCCCC1`, the inhibition was 42%.

Take `O=c1cc(N2CCN(c3cccc(Cl)c3)CC2)[nH]c(=O)n1C1CCCCC1`: the inhibition was 52.3%.

`O=c1cc(N2CCN(c3ccccc3Cl)CC2)[nH]c(=O)n1C1CCCCC1`: the inhibition was 16% (inactive).

In the case of `O=c1cc(N2CCN(c3ncccc3C(F)(F)F)CC2)[nH]c(=O)n1C1CCCCC1`, the inhibition was 11.3% (inactive).

As to `O=c1cc(N2CCN(c3cccc(F)c3)CC2)[nH]c(=O)n1C1CCCCC1`, the inhibition was 36.7%.

Regarding `O=c1cc(N2CCN(c3cc(Cl)cc(Cl)c3)CC2)[nH]c(=O)n1C1CCCCC1`, the inhibition was 20% (inactive).

For `CCn1c(=O)cc(N2CCN(c3ccc(F)cc3)CC2)[nH]c1=O`, the inhibition is 2.3% (inactive).

As for `O=c1cc(N2CCN(c3ccccc3)CC2)[nH]c(=O)n1Cc1ccc(F)cc1`, the inhibition is 22.7% (inactive).

Turning to `Cn1c(=O)cc(N2CCN(c3ccc(F)cc3)CC2)[nH]c1=O`, the inhibition was 14% (inactive).

In the case of `CCn1c(=O)cc(N2CCN(c3cccc(Cl)c3)CC2)[nH]c1=O`, the inhibition is 45%.

For the molecule `Cc1ccc(C)n1CCN1CCN(c2cc(=O)n(C3CCCCC3)c(=O)[nH]2)CC1`, the inhibition was 32.3%.

For `C=CCn1c(=O)cc(N2CCN(c3cccc(C(F)(F)F)c3)CC2)[nH]c1=O`, the inhibition is 36.7%.

As for `CC1CCN(c2cc(=O)n(Cc3ccc(F)cc3)c(=O)[nH]2)CC1`, the inhibition is 5.7% (inactive).

For `O=c1cc(N2CCN(c3ccnc4cc(Cl)ccc34)CC2)[nH]c(=O)n1C1CCCCC1`, the inhibition is 34.7%.

As for `O=c1cc(N2CCN(c3cccc(C(F)(F)F)c3)CC2)n(Cc2ccccc2)c(=O)n1C1CCCCC1`, the inhibition is 21.3% (inactive).

For `O=c1cc(N2CCN(c3nc(-c4ccccc4)ns3)CC2)[nH]c(=O)n1C1CCCCC1`, the inhibition was 42%.

As for `O=c1cc(N2CCN(CCN3CCOCC3)CC2)[nH]c(=O)n1C1CCCCC1`, the inhibition is 13.3% (inactive).

Regarding `O=c1cc(N2CCCCC2)[nH]c(=O)n1C1CCCCC1`, the inhibition is 20.3% (inactive).

For `O=c1cc(N2CCN(c3cccc(Cl)n3)CC2)[nH]c(=O)n1C1CCCCC1`, the inhibition was 45%.

`CCn1c(=O)cc(N2CCN(c3ccccc3)CC2)[nH]c1=O`: the inhibition is 3.7% (inactive).

Consider `CCOC(=O)N1CCN(c2cc(=O)n(C3CCCCC3)c(=O)[nH]2)CC1`, for which the inhibition was 16% (inactive).

Turning to `COc1ccc(N2CCN(c3cc(=O)n(C4CCCCC4)c(=O)[nH]3)CC2)cc1`, the inhibition was 1.7% (inactive).

Consider `O=c1cc(N2CCN(Cc3ccc(Cl)cc3)CC2)[nH]c(=O)n1C1CCCCC1`, for which the inhibition is 30.3%.

For `O=c1cc(N2CCN(c3cccc(Br)c3)CC2)[nH]c(=O)n1C1CCCCC1`, the inhibition was 17% (inactive).

In the case of `O=c1cc(N2CCN(c3ccccn3)CC2)[nH]c(=O)n1C1CCCCC1`, the inhibition is 36%.

On to `O=c1cc(N2CCN(c3ccc(F)cc3)CC2)[nH]c(=O)n1C1CCCCC1`, for which the inhibition was 1.3% (inactive).

Regarding `CC(C)Cn1c(=O)cc(N2CCN(c3cccc(C(F)(F)F)c3)CC2)[nH]c1=O`, the inhibition is 33.3%.

As for `O=c1cc(N2CCN(c3ccc(C(F)(F)F)cc3)CC2)[nH]c(=O)n1C1CCCCC1`, the inhibition is 0% (inactive).

As for `CC1CCN(c2cc(=O)n(C3CCCCC3)c(=O)[nH]2)CC1`, the inhibition was 10% (inactive).

Take `O=c1cc(N2CCN(C(c3ccccc3)c3ccccc3)CC2)[nH]c(=O)n1C1CCCCC1`: the inhibition is 4% (inactive).
